Results: ChEMBL document CHEMBL3351658, “Exploring human parainfluenza virus type-1 hemagglutinin-neuraminidase as a target for inhibitor discovery” (J Med Chem, 2014)

Legend:
LLC-MK2 [1] = assay: (§1) Cytotoxicity against rhesus monkey LLC-MK2 cells assessed as cell viability at 250 uM after 48 hrs by MTT assay; format: cell-based, Macaca mulatta; conditions: llc-mk2, 48 h, 250 µM
Summary of the method: (§2)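 LLC-MK2 cells were kept in EMEM with 1% glutamine (200 mM) and 2% FBS at 37 °C under 5% CO2. They were exposed in triplicate to 250 µM of each compound for 48 h. Viability was read by MTT or AlamarBlue assay.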

[2] = Inhibition of hemagglutinin activity of human parainfluenza virus 1 C35 hemagglutinin-neuraminidase incubated for 20 mins in presence of chicken red blood cells; design: species or system Human respirovirus 1
Summary of the method: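 HI used hPIV-1 strain C-35 grown in LLC-MK2 cells, with clarified supernatant ultrafiltered ≥10-fold. Compounds were diluted in PBS, mixed with virus (1 HAU final) and held 20 min at room temperature. Ice-cold 0.5% chicken RBC were added on ice, then 1 h 30 min at 4 °C. Run in duplicate, maximum 250 µM. IC50 is the concentration matching agglutination of a 0.5 HAU virus-only well.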

LLC-MK2 [3] = assay: (§3) Cytotoxicity against rhesus monkey LLC-MK2 cells assessed as cell viability at 250 uM after 48 hrs by alamar blue assay; format: cell-based, Macaca mulatta; conditions: llc-mk2, 48 h, 250 µM; summary of the method: as §2
[4] = as §1; format: cell-based, Macaca mulatta; conditions: LLC-MK2 cells, read-out: Activity; summary of the method: as §2
[5] = as §3; format: cell-based, Macaca mulatta; conditions: LLC-MK2 cells, read-out: Activity; summary of the method: as §2

SMILES	Activity (LLC-MK2 [1])	IC50 [2] [nM]	Activity (LLC-MK2 [3])	viability at 48 h, 250 µM [4] [%]	viability at 48 h, 250 µM [5] [%]
CC(C)C(=O)N[C@H]1[C@H]([C@H](O)[C@H](O)CO)OC(C(=O)[O-])=C[C@@H]1N.[Na+]	Non-toxic	7290	Non-toxic	–	–
CC(C)C(=O)N[C@H]1[C@H]([C@H](O)[C@H](O)CO)OC(C(=O)O)=C[C@@H]1O	–	490	–	93	93
CC(CO)C(=O)N[C@H]1[C@H]([C@H](O)[C@H](O)CO)OC(C(=O)[O-])=C[C@@H]1N=[N+]=[N-].[Na+] (some centres not stated)	Non-toxic	3000	Non-toxic	–	–
CC(C)C(=O)N[C@H]1[C@H]([C@H](O)[C@H](O)CO)OC(C(=O)[O-])=C[C@@H]1N=[N+]=[N-].[Na+]	Non-toxic	80	Non-toxic	–	–
CC(=O)N[C@H]1[C@H]([C@H](O)[C@H](O)CO)OC(C(=O)[O-])=C[C@@H]1O.[Na+]	Non-toxic	15900	Non-toxic	–	–
[N-]=[N+]=N[C@H]1C=C(C(=O)[O-])O[C@@H]([C@H](O)[C@H](O)CO)[C@@H]1NC(=O)C1CC1.[Na+]	Non-toxic	320	Non-toxic	–	–
C/C=C(\C)C(=O)N[C@H]1[C@H]([C@H](O)[C@H](O)CO)OC(C(=O)[O-])=C[C@@H]1N=[N+]=[N-].[Na+]	Non-toxic	3000	Non-toxic	–	–
CC(=O)N[C@H]1[C@H]([C@H](O)[C@H](O)CO)OC(C(=O)[O-])=C[C@@H]1N.[Na+]	Non-toxic	> 250000	Non-toxic	–	–
CC(=O)N[C@H]1[C@H]([C@H](O)[C@H](O)CO)OC(C(=O)[O-])=C[C@@H]1N=[N+]=[N-].[Na+]	Non-toxic	3500	Non-toxic	–	–
CCC(C)C(=O)N[C@H]1[C@H]([C@H](O)[C@H](O)CO)OC(C(=O)[O-])=C[C@@H]1N=[N+]=[N-].[Na+] (some centres not stated)	Non-toxic	320	Non-toxic	–	–
CC(=O)N[C@H]1[C@H]([C@H](O)[C@H](O)CO)OC(C(=O)[O-])=C[C@@H]1NC(=N)N.[Na+]	Non-toxic	> 250000	Non-toxic	–	–
CC(C)C(=O)N[C@H]1[C@H]([C@H](O)[C@H](O)CO)OC(C(=O)[O-])=C[C@@H]1NC(=N)N.[Na+]	Non-toxic	> 250000	Non-toxic	–	–
CC(O)C(=O)N[C@H]1[C@H]([C@H](O)[C@H](O)CO)OC(C(=O)[O-])=C[C@@H]1N=[N+]=[N-].[Na+] (some centres not stated)	Non-toxic	40000	Non-toxic	–	–
[N-]=[N+]=N[C@H]1C=C(C(=O)[O-])O[C@@H]([C@H](O)[C@H](O)CO)[C@@H]1NC(=O)C1CCC1.[Na+]	Non-toxic	930	Non-toxic	–	–
